Data taken from ChEMBL document CHEMBL4052828, “Discovery of 4-((7H-Pyrrolo[2,3-d]pyrimidin-4-yl)amino)-N-(4-((4-methylpiperazin-1-yl)methyl)phenyl)-1H-pyrazole-3-carboxamide (FN-1501), an FLT3- and CDK-Kinase Inhibitor with Potentially High Efficiency against Acute Myelocytic Leukemia” (J Med Chem, 2018).
Active and inactive are the calls of the source. No cut-off for these calls is given here.

Assays:
MV4-11 [1] = assay: Antitumor activity against human MV4-11 cells xenografted in nu/nu mouse assessed as tumor growth inhibition at 50 mg/kg, iv qd measured on day 21 relative to vehicle-treated control; type: functional; details: MV4-11, iv, 504 h, read-out: TGI
In short: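 Female nu/nu mice bearing MV4-11 xenografts; dosing began once tumors reached 200 mm3. Given iv once daily for 21 days, with a vehicle-only group. Body weight and tumor size tracked relative to initial values, set as 100%. Tumors weighed at the end of the 22-day treatment period.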

CDK2/Cyclin A1 = CDK2/Cyclin A1 (Homo sapiens, UniProt P24941); assay: Inhibition of human CDK2/Cyclin A1 using histone H1 as substrate preincubated for 20 mins followed by [gamma-33P]-ATP addition measure after 120 mins by filter binding method; type: protein-complex assay
In short: (§1)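 Compound preincubated with kinase 20 min at room temperature. Filter-binding read-out, curve-fitted IC50; mean ± SD of three independent experiments.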

[2] = target: T1, Receptor-type tyrosine-protein kinase FLT3 (Homo sapiens, UniProt P36888); assay: Inhibition of human FLT3 using EAIYAAPFAKKK as substrate preincubated for 20 mins followed by [gamma-33P]-ATP addition measure after 120 mins by filter binding method; in short: as §1
T1 sequence (P36888 whole entry): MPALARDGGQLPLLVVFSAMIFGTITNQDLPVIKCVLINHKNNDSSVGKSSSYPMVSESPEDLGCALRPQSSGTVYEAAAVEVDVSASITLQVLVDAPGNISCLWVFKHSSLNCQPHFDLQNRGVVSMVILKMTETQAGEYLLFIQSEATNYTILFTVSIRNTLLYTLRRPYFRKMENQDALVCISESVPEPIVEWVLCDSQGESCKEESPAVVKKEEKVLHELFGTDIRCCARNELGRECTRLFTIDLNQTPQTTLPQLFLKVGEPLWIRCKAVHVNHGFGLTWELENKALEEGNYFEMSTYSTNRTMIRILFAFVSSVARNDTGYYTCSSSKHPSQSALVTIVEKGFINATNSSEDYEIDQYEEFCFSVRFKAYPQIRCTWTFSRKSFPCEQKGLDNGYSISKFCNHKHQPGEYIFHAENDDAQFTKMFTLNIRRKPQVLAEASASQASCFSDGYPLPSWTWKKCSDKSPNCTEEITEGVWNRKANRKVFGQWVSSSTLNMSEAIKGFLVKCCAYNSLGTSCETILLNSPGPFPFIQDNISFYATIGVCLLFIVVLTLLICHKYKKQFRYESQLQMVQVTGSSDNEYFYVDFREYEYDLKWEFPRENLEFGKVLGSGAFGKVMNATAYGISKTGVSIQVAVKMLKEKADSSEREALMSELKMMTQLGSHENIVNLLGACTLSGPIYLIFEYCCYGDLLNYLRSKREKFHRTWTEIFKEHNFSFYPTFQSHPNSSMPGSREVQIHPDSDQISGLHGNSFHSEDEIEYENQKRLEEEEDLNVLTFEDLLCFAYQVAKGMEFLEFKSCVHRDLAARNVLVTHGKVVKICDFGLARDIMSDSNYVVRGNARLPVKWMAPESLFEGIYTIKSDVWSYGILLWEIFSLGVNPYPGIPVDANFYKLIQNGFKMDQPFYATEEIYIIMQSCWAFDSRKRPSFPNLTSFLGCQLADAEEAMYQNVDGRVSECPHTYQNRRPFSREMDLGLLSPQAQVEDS

MV4-11 [3] = assay: Growth inhibition of human MV4-11 cells after 72 hrs by CellTiter-Glo assay; type: functional, cell-based; details: MV4-11, 72 h
In short: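 MV4-11 cells grown in IMDM with 10% FBS, 2% L-glutamine and 1% pen/strep at 37 °C, 5% CO2. Seeded at 10000 cells/well and exposed to compound at various concentrations for 72 h. Viability read by CellTiter-Glo luminescence.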

[4] = target: Cyclin-dependent kinase 4/cyclin D1 (Homo sapiens, UniProt P11802); assay: Inhibition of human CDK4/Cyclin D1 using RB protein as substrate preincubated for 20 mins followed by [gamma-33P]-ATP addition measure after 120 mins by filter binding method; type: protein-complex assay
In short: (§2)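 Compound preincubated with kinase 20 min at room temperature. Reaction started with 10 μM [γ-33P]ATP and run 120 min at 25°C. Filter-binding read-out, curve-fitted IC50; mean ± SD of three independent experiments.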

CDK6/cyclin D1 = CDK6/cyclin D1 (Homo sapiens, UniProt Q00534); assay: Inhibition of human CDK6/Cyclin D1 using RB protein as substrate preincubated for 20 mins followed by [gamma-33P]-ATP addition measure after 120 mins by filter binding method; type: protein-complex assay; in short: as §2
[5] = target: ALK tyrosine kinase receptor (Homo sapiens, UniProt Q9UM73); assay: Inhibition of human ALK using poly[Glu:Tyr] (4:1) as substrate preincubated for 20 mins followed by [gamma-33P]-ATP addition measure after 120 mins by filter binding method
In short: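 Compound in DMSO was added to the kinase mixture for 20 min at room temperature. The reaction was started with 10 μM [γ-33P]ATP and run 120 min at 25 °C.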

RS4-11 = assay: Growth inhibition of human RS4:11 cells after 72 hrs by CellTiter-Glo assay; type: functional; details: RS4-11, 72 h
MCF7 = assay: Growth inhibition of human MCF7 cells after 72 hrs by CellTiter-Glo assay; type: functional; details: MCF7, 72 h
HCT-116 = assay: Growth inhibition of human HCT116 cells after 72 hrs by CellTiter-Glo assay; type: functional; details: HCT-116, 72 h
NCI-H82 = assay: Growth inhibition of human NCI-H82 cells after 72 hrs by CellTiter-Glo assay; type: functional; details: NCI-H82, 72 h
MGC-803 = assay: Growth inhibition of human MGC803 cells after 72 hrs by CellTiter-Glo assay; type: functional; details: MGC-803, 72 h
MV4-11 [6] = assay: Induction of apoptosis in human MV4-11 cells assessed as early apoptotic cells at 2 uM after 24 hrs by annexin V-FITC/propidium iodide staining-based flow cytometric method (reference value: 3.54%); type: functional
MV4-11 [7] = assay: Induction of apoptosis in human MV4-11 cells assessed as late apoptotic cells at 2 uM after 24 hrs by annexin V-FITC/propidium iodide staining-based flow cytometric method (reference value: 2.54%); type: functional
MV4-11 [8] = assay: Cell cycle arrest in human MV4-11 cells assessed as accumulation at G0/G1 phase at 0.2 uM after 24 hrs by propidium iodide/BrdU staining-based flow cytometric method; type: functional
In short: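 Cells treated with compound for 24 h, then fixed. Double-stained with propidium iodide and BrdU for flow cytometric analysis of cell cycle distribution.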

[9] = target: Receptor-type tyrosine-protein kinase FLT3 (Homo sapiens) (UniProt P36888); details: 1 uM
[10] = target: Receptor-type tyrosine-protein kinase FLT3 (Homo sapiens) (UniProt P36888); details: 1 uM; remark: listed apart in the source
[11] = target: Receptor-type tyrosine-protein kinase FLT3 (Homo sapiens) (UniProt P36888); details: 1 uM; remark: listed apart in the source
[12] = target: Receptor-type tyrosine-protein kinase FLT3 (Homo sapiens) (UniProt P36888); details: 1 uM; remark: listed apart in the source

Chain of CDK6/cyclin D1 (P24385 whole entry): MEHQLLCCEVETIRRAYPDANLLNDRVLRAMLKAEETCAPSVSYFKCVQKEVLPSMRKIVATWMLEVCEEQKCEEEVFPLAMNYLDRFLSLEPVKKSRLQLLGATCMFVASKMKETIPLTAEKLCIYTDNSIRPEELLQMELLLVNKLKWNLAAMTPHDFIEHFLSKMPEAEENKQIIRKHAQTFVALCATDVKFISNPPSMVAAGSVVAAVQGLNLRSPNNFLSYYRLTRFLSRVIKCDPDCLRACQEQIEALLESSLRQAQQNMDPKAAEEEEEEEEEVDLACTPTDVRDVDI
Chain of CDK6/cyclin D1 (Q00534 whole entry): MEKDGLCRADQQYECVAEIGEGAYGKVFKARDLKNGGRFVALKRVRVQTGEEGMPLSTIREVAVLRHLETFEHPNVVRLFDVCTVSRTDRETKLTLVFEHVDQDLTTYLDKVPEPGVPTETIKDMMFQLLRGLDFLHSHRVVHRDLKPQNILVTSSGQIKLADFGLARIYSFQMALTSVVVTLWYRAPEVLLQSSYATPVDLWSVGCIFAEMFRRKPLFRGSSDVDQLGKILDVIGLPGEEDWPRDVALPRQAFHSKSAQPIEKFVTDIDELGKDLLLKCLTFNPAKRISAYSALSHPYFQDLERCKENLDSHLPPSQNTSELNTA
Chain of ALK tyrosine kinase receptor (Q9UM73 whole entry): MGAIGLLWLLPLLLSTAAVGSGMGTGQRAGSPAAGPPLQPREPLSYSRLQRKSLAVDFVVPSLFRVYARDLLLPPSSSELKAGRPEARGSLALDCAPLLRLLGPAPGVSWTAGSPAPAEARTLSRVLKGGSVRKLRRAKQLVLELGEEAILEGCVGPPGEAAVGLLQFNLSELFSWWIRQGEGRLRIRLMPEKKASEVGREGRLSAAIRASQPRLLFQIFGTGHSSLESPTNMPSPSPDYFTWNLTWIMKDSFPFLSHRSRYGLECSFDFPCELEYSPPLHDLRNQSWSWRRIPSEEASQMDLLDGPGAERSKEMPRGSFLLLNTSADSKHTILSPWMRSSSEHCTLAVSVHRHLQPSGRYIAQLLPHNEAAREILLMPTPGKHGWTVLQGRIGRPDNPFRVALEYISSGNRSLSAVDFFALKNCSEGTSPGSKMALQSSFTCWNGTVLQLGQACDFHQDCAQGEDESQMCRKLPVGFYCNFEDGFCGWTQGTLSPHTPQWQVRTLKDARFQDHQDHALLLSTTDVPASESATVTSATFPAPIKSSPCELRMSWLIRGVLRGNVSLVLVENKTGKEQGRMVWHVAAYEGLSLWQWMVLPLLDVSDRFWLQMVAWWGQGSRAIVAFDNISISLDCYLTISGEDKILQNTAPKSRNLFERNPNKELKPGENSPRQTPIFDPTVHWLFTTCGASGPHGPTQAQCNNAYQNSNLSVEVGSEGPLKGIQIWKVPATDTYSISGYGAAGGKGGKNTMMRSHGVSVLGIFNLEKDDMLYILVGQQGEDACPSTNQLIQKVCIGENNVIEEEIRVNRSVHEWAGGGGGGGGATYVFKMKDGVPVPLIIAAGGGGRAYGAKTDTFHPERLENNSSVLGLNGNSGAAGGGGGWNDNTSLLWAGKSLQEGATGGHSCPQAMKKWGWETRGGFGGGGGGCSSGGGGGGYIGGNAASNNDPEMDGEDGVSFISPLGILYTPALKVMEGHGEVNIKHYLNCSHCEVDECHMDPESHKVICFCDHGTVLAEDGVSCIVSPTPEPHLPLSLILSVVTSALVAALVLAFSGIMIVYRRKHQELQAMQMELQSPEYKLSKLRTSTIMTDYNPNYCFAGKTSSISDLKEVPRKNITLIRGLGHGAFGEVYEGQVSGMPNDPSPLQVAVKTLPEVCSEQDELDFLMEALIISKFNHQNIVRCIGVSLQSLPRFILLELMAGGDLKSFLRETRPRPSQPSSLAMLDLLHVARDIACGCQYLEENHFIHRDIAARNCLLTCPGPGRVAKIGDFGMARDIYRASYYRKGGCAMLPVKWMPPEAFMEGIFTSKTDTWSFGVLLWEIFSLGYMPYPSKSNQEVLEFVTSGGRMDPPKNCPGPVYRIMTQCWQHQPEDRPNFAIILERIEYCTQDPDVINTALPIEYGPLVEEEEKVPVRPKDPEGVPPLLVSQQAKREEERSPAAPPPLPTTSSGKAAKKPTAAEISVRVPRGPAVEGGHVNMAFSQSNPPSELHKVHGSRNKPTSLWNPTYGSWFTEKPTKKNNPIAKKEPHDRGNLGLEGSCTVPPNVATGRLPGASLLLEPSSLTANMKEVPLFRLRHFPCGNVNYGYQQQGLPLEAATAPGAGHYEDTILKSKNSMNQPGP
Chain of Cyclin-dependent kinase 4/cyclin D1 (P11802 whole entry): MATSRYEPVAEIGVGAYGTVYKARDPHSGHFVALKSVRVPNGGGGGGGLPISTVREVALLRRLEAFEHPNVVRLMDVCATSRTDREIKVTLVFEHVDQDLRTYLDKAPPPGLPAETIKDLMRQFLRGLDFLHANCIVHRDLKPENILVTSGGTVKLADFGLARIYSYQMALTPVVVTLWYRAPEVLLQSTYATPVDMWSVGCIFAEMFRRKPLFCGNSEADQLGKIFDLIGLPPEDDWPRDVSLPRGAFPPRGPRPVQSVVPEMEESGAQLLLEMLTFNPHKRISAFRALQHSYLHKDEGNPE
Chain of Cyclin-dependent kinase 4/cyclin D1 (P24385 whole entry, further chain): as the sequence (P24385 whole entry) above

Row | SMILES | inhibition in vivo at 50 mg/kg (MV4-11 [1]) [%] | IC50 (CDK2/Cyclin A1) [nM] | IC50 [2] [nM] | IC50 (MV4-11 [3]) [nM] | IC50 [4] [nM] | IC50 (CDK6/cyclin D1) [nM] | IC50 [5] [nM] | GI50 (RS4-11) [nM] | GI50 (MCF7) [nM] | GI50 (HCT-116) [nM] | GI50 (NCI-H82) [nM] | GI50 (MGC-803) [nM] | Activity (MV4-11 [6]) [%] | Activity (MV4-11 [7]) [%] | Activity (MV4-11 [8]) | inhibition [9] | inhibition [10] | inhibition [11] | inhibition [12]
1 | Nc1ccn([C@@H]2O[C@H](CO)[C@@H](O)[C@@H]2O)c(=O)n1 [CYTARABINE] | 61.9 |  |  |  |  |  |  |  |  |  |  |  |  |  |  |  |  |  | 
2 | CN1CCN(Cc2ccc(NC(=O)c3n[nH]cc3Nc3ncnc4sccc34)cc2)CC1 |  | 5.85 to 9.47 | 0.438 to 0.6 | 19 | 3.33 to 5.57 | 4.24 to 4.5 | 94.1 | 130 | 620 | 370 | 170 | 160 |  |  |  |  |  |  | 
3 | CNC(=O)c1cc(Oc2ccc(NC(=O)Nc3ccc(Cl)c(C(F)(F)F)c3)cc2)ccn1 [SORAFENIB] |  |  |  | 4 |  |  |  |  |  |  |  |  | 51.35 | 23.97 | Active | Active | Active | Active | Active
